IC50, Activity and inhibition data for 15 compounds are collected here from ChEMBL document CHEMBL1268937, “Design of more potent squalene synthase inhibitors with multiple activities” (Bioorg Med Chem, 2010).

By IC50 is commonly meant the concentration needed to halve the response being measured.

Assay [1] in a line: (§1) Inhibition of soybean lipoxygenase measured for 6 mins. Set-up: species or system Glycine max. The gist of the method:
(§2)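 Soybean lipoxygenase (250 U/mL) with sodium linoleate (100 µM) as substrate in Tris-HCl pH 9.0. Compounds added in 60% ethanol. Absorbance at 234 nm followed for 6 min at 28 °C. Each concentration assayed twice.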

The next assay addresses T1, Squalene synthase (Rattus norvegicus, UniProt Q02769).
T1 sequence (Q02769 whole entry): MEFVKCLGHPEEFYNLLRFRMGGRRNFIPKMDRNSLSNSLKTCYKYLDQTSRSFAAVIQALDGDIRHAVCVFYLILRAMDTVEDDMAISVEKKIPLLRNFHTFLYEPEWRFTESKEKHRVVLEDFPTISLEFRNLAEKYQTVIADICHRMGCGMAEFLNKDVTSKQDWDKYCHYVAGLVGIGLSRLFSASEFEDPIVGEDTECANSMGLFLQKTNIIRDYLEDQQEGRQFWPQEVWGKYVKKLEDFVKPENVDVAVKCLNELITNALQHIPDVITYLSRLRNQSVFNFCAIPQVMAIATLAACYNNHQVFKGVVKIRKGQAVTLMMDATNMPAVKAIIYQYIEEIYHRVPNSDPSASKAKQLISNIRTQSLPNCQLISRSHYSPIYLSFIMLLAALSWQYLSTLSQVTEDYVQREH
The assay is described as follows: Inhibition of squalene synthase in rat liver microsomes assessed as [3H] FPP to squalene conversion level after 10 mins by scintillation counting. Also on record: species or system Microsome. The gist of the method: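 Rat liver microsomes (18 µg protein/mL) in 50 mM phosphate pH 7.4 with 10 mM MgCl2 and 0.5 mM NADPH, preincubated with compounds for 10 min at 37 °C. Started with [3H]FPP and run for 10 min at 37 °C. Stopped with 15% ethanolic KOH, then 65 °C for 30 min. Squalene extracted into petroleum ether, washed and counted by scintillation. Triplicates; IC50 is the concentration giving 50% inhibition.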
A general note: Liver microsomes are a subcellular fraction often used to study metabolism.

Another assay has as its system Liver microsomes. The assay is described as follows: Antioxidant activity in rat hepatic microsomes assessed as inhibition of lipid peroxidation after 45 min by spectrophotometric analysis. It is filed as functional, Microsome. The gist of the method: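 Non-enzymatic peroxidation of rat hepatic microsomal lipids in buffer (150 mM, pH 7.4). Compounds in DMSO, 10 µM–1 mM. Started with fresh FeSO4 and incubated at 37 °C for 45 min. Thiobarbituric acid-reactive material read at 535 against 600 nm. Run in duplicate.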

Assay [2] concerns Rattus norvegicus. The assay is described as follows: Antidyslipidemic activity against triton WR-1339-induced hyperlipidemia in rat assessed as reduction in plasma total cholesterol level at 56 umol/kg, ip after 24 hrs relative to control. The assay is classed as functional. Set-up: scale not given: the % may be the effect or the level left. The gist of the method: (§3)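 Hyperlipidemia induced in male Wistar rats by ip Triton WR 1339 (200 mg/kg, aqueous). Test compounds in saline given ip 1 h later; saline-only controls. Blood drawn from the aorta 24 h later. Plasma total cholesterol, LDL-cholesterol and triglycerides measured with commercial kits in duplicate. Values are means of 8–10 rats per compound.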

The subject of assay [3] is Rattus norvegicus. The assay is described as follows: Antidyslipidemic activity against triton WR-1339-induced hyperlipidemia in rat assessed as reduction in plasma LDL-cholesterol level at 56 umol/kg, ip after 24 hrs relative to control. The assay is classed as functional. Set-up: scale not given: the % may be the effect or the level left. The gist of the method:
as §3

Assay [4] concerns Rattus norvegicus. The assay is described as follows: Antidyslipidemic activity against triton WR-1339-induced hyperlipidemia in rat assessed as reduction in plasma triglyceride level at 56 umol/kg, ip after 24 hrs relative to control. Set-up: scale not given: the % may be the effect or the level left. The assay is classed as functional. The gist of the method:
as §3

Assay [5] concerns Rattus norvegicus. The assay is described as follows: Antiinflammatory activity in Wistar rat assessed as inhibition of carrageenan-induced paw edema at 300 umol/kg, ip after 3.5 hrs. The assay is classed as functional. The gist of the method:
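Male Wistar rats (150–180 g) received 0.1 mL of 2% w/v carrageenan in saline intradermally into the right hind paw; the left paw served as control. Compounds were given ip right after carrageenan. Edema was taken as paw weight increase at 3.5 h and expressed as % inhibition versus the control group. Means of 8–10 rats; Student's t-test.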
For orientation: Carrageenan injected into the paw causes an acute inflammation.

Assay [6] relates to Glycine max. The description is as §1. The gist of the method: as §2
In assay [7] the test system is Glycine max. The assay is described as follows: Inhibition of soybean lipoxygenase at up to 150 uM. The note with it: TDE = time-dependent effect. The gist of the method: as §2

The source made the active and inactive calls. The calls are words filed in the database; no cut-off is given here.

Take `Br.OC1(c2ccc3ccccc3c2)CN2CCCCC2CO1` (stereo unspecified): the IC50 in assay [1] is > 300 µM; on Squalene synthase it was 130 µM; in the assay with Liver microsomes, 440 µM. The Activity came to 33% in the assay with Rattus norvegicus [2], 42% with Rattus norvegicus [3] and 41% in the assay with Rattus norvegicus [4]. In addition, the result in the assay with Rattus norvegicus [5] was Active.
Consider `CN1CC(O)(c2ccc(-c3ccccc3)cc2)OC2CCCCC21` (stereo unspecified), for which the IC50 in assay [1] is 110 µM. The Activity worked out at 54% in the assay on Rattus norvegicus [2], 51% in the assay with Rattus norvegicus [3] and 49% in the assay with Rattus norvegicus [4].
As to `Br.COc1ccc2cc(-c3ccc(C4(O)CN5CCCCC5CO4)cc3)ccc2c1` (stereo unspecified), the IC50 in [1] was > 100 µM; on Squalene synthase, 18 µM; in the assay on Liver microsomes it was 65 µM. Moreover, the values for the Activity in the assay with Rattus norvegicus [2], in the assay on Rattus norvegicus [3] and with Rattus norvegicus [4] were 19%, 29% and 6%, respectively. Further, the result in the assay with Rattus norvegicus [5] was Active.
Regarding `Br.COc1ccc2cc(C3(O)CN4CCCCC4CO3)ccc2c1` (stereo unspecified), the values for the IC50 (in assay [1]; on Squalene synthase; in the assay with Liver microsomes) were 53 µM, 18.7 µM and 390 µM, respectively. Moreover, the inhibition result in the assay on Glycine max [6] was “Dose-dependent effect”; in the assay with Glycine max [7], “tde”. The results for the Activity in the assay with Rattus norvegicus [2], with Rattus norvegicus [3] and with Rattus norvegicus [4] were 45%, 46% and 37%, respectively. Further, in the assay on Rattus norvegicus [5], the outcome was Active.
As for `Br.OC1(c2ccc(-c3ccc4ccccc4c3)cc2)CN2CCCCC2CO1` (stereo unspecified), the values for the IC50 (in assay [1]; in the assay on Liver microsomes) were > 100 µM and 117 µM, respectively. Also, the Activity with Rattus norvegicus [2] is given as 49%; with Rattus norvegicus [3] it was 33%; with Rattus norvegicus [4], 34%. For the same compound, in the assay on Rattus norvegicus [5], the result was Active.
Regarding `Br.COc1ccc2cc(-c3ccc(C4(O)CN(C)CCO4)cc3)ccc2c1` (stereo unspecified), the figures for the IC50 (in assay [1]; at Squalene synthase; with Liver microsomes) were > 100 µM, 6.9 µM and 30 µM, respectively. The Activity is listed as 41% in the assay with Rattus norvegicus [2], 9% in the assay with Rattus norvegicus [3] and 30% in the assay on Rattus norvegicus [4].
In [1], `COc1ccc2cc([C@H](C)C(=O)O)ccc2c1` [NAPROXEN] showed an IC50 of 24 µM. In addition, the Activity with Rattus norvegicus [5] was determined as 51%.
As to `Br.COc1ccc2cc(C3(O)CN(C)CCO3)ccc2c1` (stereo unspecified), the IC50 came out at 20 µM in assay [1], 155 µM at Squalene synthase and 900 µM in the assay on Liver microsomes. In addition, the inhibition result in the assay with Glycine max [6] is “Dose-dependent effect”; with Glycine max [7], “tde”. Further, the Activity in the assay on Rattus norvegicus [2] came out at 62%; in the assay with Rattus norvegicus [3], 24%; with Rattus norvegicus [4] it was 51%; with Rattus norvegicus [5] it was 58%.
As for `CC(C)(Sc1cc(C(C)(C)C)c(O)c(C(C)(C)C)c1)Sc1cc(C(C)(C)C)c(O)c(C(C)(C)C)c1` [PROBUCOL], the Activity in the assay on Rattus norvegicus [2] amounted to 18%; with Rattus norvegicus [3], 18%; with Rattus norvegicus [4] it was 11%.
For `Br.CN1CC(O)(c2ccc3ccccc3c2)OC2CCCCC21` (stereo unspecified), the IC50 is > 300 µM in assay [1], 15.1 µM on Squalene synthase and 600 µM in the assay on Liver microsomes. Further, the Activity with Rattus norvegicus [2] is 43%; in the assay with Rattus norvegicus [3], 39%; in the assay with Rattus norvegicus [4], 51%; in the assay on Rattus norvegicus [5], 54%.
Turning to `Br.COc1ccc2cc(-c3ccc(C4(O)CN(C)C5CCCCC5O4)cc3)ccc2c1` (stereo unspecified), the IC50 in assay [1] was > 100 µM; at Squalene synthase it was 1.4 µM; in the assay with Liver microsomes it was 48 µM. Besides, the figures for the Activity with Rattus norvegicus [2], in the assay with Rattus norvegicus [3] and in the assay with Rattus norvegicus [4] were 32%, 54% and 82%, respectively. Also, the outcome with Rattus norvegicus [5] was Active.
Turning to `Br.CN1CCOC(O)(c2ccc3ccccc3c2)C1` (stereo unspecified), the figures for the IC50 (in assay [1]; at Squalene synthase; in the assay with Liver microsomes) were > 300 µM, 135 µM and 640 µM, respectively. Moreover, the results for the Activity with Rattus norvegicus [2], in the assay with Rattus norvegicus [3] and in the assay with Rattus norvegicus [4] were 51%, 36% and 40%, respectively. For the same compound, the result with Rattus norvegicus [5] was Active.
In the case of `Br.CN1CC(O)(c2ccc(-c3ccc4ccccc4c3)cc2)OC2CCCCC21` (stereo unspecified), the IC50 is > 100 µM in assay [1], 0.8 µM at Squalene synthase and 118 µM with Liver microsomes. In addition, the Activity with Rattus norvegicus [2] worked out at 43%; in the assay with Rattus norvegicus [3], 48%; with Rattus norvegicus [4], 32%.
As for `Br.COc1ccc2cc(C3(O)CN(C)C4CCCCC4O3)ccc2c1` (stereo unspecified), the IC50 is 84 µM in [1], 40 µM on Squalene synthase and 220 µM with Liver microsomes. Moreover, the inhibition result with Glycine max [6] is “Dose-dependent effect”; with Glycine max [7] it was “tde”. Moreover, the Activity was 36% in the assay with Rattus norvegicus [2], 33% in the assay with Rattus norvegicus [3], 47% with Rattus norvegicus [4] and 53% in the assay with Rattus norvegicus [5].
As to `Br.CN1CCOC(O)(c2ccc(-c3ccc4ccccc4c3)cc2)C1` (stereo unspecified), the IC50 in [1] is > 100 µM; on Squalene synthase, 1.9 µM; with Liver microsomes, 71 µM. The Activity is recorded as 37% in the assay with Rattus norvegicus [2], 59% in the assay with Rattus norvegicus [3] and 28% with Rattus norvegicus [4]. Also, the result in the assay on Rattus norvegicus [5] was Active.
